Experimental data taken from publication PMC6634314 (Cell chemical biology, 2019).

Tests used:
GAK [1] = biological target: T1, GAK (Homo sapiens, UniProt O14976); test: MIB washout assay; type: binding; conditions: H23 cells, 1 μM 4h, MIB pulldown ratio SM1-71/SM1-71-R
T1 sequence (O14976 1-1311): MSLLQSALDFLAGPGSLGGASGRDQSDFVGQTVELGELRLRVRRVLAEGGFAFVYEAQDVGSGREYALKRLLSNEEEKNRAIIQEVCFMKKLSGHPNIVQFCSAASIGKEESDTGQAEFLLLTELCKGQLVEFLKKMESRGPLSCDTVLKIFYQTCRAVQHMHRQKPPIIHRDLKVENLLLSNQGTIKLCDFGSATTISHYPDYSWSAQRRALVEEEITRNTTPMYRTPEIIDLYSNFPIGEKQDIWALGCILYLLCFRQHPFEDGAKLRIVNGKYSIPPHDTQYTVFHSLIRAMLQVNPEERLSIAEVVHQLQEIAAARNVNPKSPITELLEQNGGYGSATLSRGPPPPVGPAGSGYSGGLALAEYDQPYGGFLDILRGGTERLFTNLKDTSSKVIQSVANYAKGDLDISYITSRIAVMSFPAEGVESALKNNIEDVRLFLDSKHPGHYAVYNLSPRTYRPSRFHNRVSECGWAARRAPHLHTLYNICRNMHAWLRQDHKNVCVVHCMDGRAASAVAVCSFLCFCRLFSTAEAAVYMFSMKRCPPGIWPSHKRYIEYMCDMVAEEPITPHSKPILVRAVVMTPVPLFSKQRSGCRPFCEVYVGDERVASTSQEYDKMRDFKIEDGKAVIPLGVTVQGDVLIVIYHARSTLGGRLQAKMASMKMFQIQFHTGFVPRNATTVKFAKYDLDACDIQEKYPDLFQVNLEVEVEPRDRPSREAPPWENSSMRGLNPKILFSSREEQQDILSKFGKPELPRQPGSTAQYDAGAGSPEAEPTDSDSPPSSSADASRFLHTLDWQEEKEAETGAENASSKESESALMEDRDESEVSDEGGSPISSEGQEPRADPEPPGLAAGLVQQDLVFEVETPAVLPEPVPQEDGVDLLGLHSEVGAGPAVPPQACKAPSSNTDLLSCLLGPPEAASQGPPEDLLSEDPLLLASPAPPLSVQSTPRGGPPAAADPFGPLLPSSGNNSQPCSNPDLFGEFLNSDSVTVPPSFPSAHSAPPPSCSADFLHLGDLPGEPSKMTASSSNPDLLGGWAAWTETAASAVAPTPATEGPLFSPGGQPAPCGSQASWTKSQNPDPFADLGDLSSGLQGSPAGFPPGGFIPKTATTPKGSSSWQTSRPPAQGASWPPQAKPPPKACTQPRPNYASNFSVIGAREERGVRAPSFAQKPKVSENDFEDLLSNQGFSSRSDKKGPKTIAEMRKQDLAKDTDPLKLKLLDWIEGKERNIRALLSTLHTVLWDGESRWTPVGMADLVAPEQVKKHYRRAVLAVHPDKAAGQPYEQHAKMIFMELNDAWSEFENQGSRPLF

MAP2K1 = test: MIB washout assay; type: binding, Human; conditions: H23 cells, 1 μM 4h, MIB pulldown ratio SM1-71/SM1-71-R
MAP3K1 = test: MIB washout assay; type: binding, Human; conditions: H23 cells, 1 μM 4h, 0h post-washout, MIB pulldown ratio SM1-71/SM1-71-R
CSNK2A1 = test: MIB washout assay; type: binding, Human; conditions: H23 cells, 1 μM 4h, MIB pulldown ratio SM1-71/SM1-71-R
MET = test: MIB washout assay; type: binding, Human; conditions: H23 cells, 1 μM 4h, MIB pulldown ratio SM1-71/SM1-71-R
PIP4K2C = test: MIB washout assay; type: binding, Human; conditions: H23 cells, 1 μM 4h, MIB pulldown ratio SM1-71/SM1-71-R
IGF1R = test: MIB washout assay; type: binding, Human; conditions: H23 cells, 1 μM 4h, MIB pulldown ratio SM1-71/SM1-71-R
CSNK1G1 = test: MIB washout assay; type: binding, Human; conditions: H23 cells, 1 μM 4h, MIB pulldown ratio SM1-71/SM1-71-R
CDK17 = test: MIB washout assay; type: binding, Human; conditions: H23 cells, 1 μM 4h, MIB pulldown ratio SM1-71/SM1-71-R
MAPK3 = test: MIB washout assay; type: binding, Human; conditions: H23 cells, 1 μM 4h, MIB pulldown ratio SM1-71/SM1-71-R
LYN = test: MIB washout assay; type: binding, Human; conditions: H23 cells, 1 μM 4h, MIB pulldown ratio SM1-71/SM1-71-R
TK2 = test: MIB washout assay; type: binding, Human; conditions: H23 cells, 1 μM 4h, MIB pulldown ratio SM1-71/SM1-71-R
TNIK = test: MIB washout assay; type: binding, Human; conditions: H23 cells, 1 μM 4h, MIB pulldown ratio SM1-71/SM1-71-R
AURKA = biological target: T2, AURKA (Homo sapiens, UniProt O14965); test: MIB washout assay; type: binding
T2 sequence (O14965 1-403): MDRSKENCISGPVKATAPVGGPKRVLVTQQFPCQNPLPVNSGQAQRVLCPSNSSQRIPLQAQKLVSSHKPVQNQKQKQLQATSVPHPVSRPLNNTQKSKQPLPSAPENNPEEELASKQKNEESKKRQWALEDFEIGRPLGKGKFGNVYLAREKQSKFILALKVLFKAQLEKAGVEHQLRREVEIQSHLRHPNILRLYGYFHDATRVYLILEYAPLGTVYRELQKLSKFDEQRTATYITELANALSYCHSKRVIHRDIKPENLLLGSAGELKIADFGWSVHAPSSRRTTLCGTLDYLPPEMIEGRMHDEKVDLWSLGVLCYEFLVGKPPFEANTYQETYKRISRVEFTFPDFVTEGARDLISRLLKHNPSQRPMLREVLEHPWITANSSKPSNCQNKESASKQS

TEC = test: MIB washout assay; type: binding, Human
GAK [2] = biological target: T1, GAK; test: mass shift assay; type: binding; conditions: incubated 4 and 24h
In short: (§1)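 Kinase protein at 0.12 mM in 10 mM HEPES pH 7.5, 500 mM NaCl, incubated with 0.2 mM test compound at 4°C for 4 h and 24 h. Samples were diluted in 0.1% formic acid and desalted on a C3 pre-column. ESI-TOF was run in positive mode at 120 V, and intact mass was obtained by deconvolution to detect the adduct.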

GSK3B = GSK3B (Homo sapiens, UniProt P49841); test: mass shift assay; type: binding; conditions: incubated 4 and 24h
In short: as §1

YES1 = YES1 (Homo sapiens, UniProt P07947); test: MIB dose-dependent kinase inhibition assay; type: binding; conditions: read-out: IC50 in the MIB assay, H23 cell lysate, overnight 4°C
[3] = H23 cells, 1 μM 4h, 0h post-washout, MIB pulldown ratio SM1-71/SM1-71-R
[4] = H23 cells, 1 μM 4h, 6h post-washout, MIB pulldown ratio SM1-71/SM1-71-R

Chain of YES1 (P07947 whole entry): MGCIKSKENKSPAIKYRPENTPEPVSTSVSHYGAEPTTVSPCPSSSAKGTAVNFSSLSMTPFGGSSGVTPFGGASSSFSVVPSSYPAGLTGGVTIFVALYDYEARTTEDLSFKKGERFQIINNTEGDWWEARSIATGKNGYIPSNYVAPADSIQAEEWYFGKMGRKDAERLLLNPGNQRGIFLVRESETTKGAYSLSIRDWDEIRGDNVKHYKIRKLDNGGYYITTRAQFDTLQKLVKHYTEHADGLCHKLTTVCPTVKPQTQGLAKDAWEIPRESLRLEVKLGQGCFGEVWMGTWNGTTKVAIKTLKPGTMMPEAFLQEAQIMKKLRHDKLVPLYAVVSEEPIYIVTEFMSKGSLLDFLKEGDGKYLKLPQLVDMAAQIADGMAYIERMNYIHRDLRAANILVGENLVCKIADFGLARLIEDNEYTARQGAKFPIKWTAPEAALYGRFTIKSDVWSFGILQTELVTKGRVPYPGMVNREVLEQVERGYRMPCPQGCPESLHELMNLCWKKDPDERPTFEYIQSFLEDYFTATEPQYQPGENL
Chain of GSK3B (P49841 whole entry, species assumed): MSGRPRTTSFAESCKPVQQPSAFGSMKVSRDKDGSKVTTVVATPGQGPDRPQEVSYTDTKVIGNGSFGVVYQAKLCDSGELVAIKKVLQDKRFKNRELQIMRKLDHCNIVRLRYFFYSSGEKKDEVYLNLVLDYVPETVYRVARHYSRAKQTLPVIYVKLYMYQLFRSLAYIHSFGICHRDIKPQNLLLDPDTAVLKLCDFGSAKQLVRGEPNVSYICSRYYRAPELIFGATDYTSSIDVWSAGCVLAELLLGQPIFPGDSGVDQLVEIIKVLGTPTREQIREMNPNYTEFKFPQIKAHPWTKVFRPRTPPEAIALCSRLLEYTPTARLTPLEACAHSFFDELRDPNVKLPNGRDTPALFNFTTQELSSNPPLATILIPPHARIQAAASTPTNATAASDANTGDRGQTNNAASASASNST

## C=CC(=O)Nc1ccccc1Nc1nc(Nc2ccc(N3CCN(C)CC3)cc2)ncc1Cl [SM1-71]
GAK [1]; 0h post-washout
  BI-0h: 0.07
GAK [1]; 6h post-washout
  BI-6h: 0.04
MAP2K1; 0h post-washout
  BI-0h: 0.05
MAP2K1; 6h post-washout
  BI-6h: 0.36
MAP3K1
  BI-0h: 0.2
CSNK2A1; 0h post-washout
  BI-0h: 0.8
CSNK2A1; 6h post-washout
  BI-6h: 0.64
MET; 0h post-washout
  BI-0h: 0.75
MET; 6h post-washout
  BI-6h: 0.53
PIP4K2C; 0h post-washout
  BI-0h: 0.8
PIP4K2C; 6h post-washout
  BI-6h: 0.6
IGF1R; 0h post-washout
  BI-0h: 0.45
IGF1R; 6h post-washout
  BI-6h: 0.64
CSNK1G1; 0h post-washout
  BI-0h: 0.55
CSNK1G1; 6h post-washout
  BI-6h: 0.81
CDK17; 0h post-washout
  BI-0h: 0.46
CDK17; 6h post-washout
  BI-6h: 0.76
MAPK3; 0h post-washout
  BI-0h: 0.62
MAPK3; 6h post-washout
  BI-6h: 0.54
LYN; 0h post-washout
  BI-0h: 1.1
LYN; 6h post-washout
  BI-6h: 0.79
TK2; 0h post-washout
  BI-0h: 0.83
TK2; 6h post-washout
  BI-6h: 0.95
TNIK; 0h post-washout
  BI-0h: 0.67
TNIK; 6h post-washout
  BI-6h: 0.74
AURKA; [3]
  BI-0h: 1.16
AURKA; [4]
  BI-6h: 2.38
AURKA; class from BI 0h and 6h
  Binding: Strongly Reversible (BI0h,6h greater than 1 suggesting a strong preference for reversible mode of inhibition)
TEC; [3]
  BI-0h: 1.02
TEC; [4]
  BI-6h: 1.43
TEC; class from BI 0h and 6h
  Binding: Strongly Reversible (BI0h,6h greater than 1 suggesting a strong preference for reversible mode of inhibition)
GAK [2]
  covalent adduct formation (mass shift): formed covalent adducts
GSK3B
  covalent adduct formation (mass shift): formed covalent adducts
YES1
  IC50: < 10 nM
